The record followed here is ChEMBL document CHEMBL4665884, “Structural Insights into the Recognition of Mono- and Diacetylated Histones by the ATAD2B Bromodomain” (J Med Chem, 2020).

In assay [1] the target is T1, ATPase family AAA domain-containing protein 2B (Homo sapiens, UniProt Q9ULI0).
T1 sequence (Q9ULI0 whole entry): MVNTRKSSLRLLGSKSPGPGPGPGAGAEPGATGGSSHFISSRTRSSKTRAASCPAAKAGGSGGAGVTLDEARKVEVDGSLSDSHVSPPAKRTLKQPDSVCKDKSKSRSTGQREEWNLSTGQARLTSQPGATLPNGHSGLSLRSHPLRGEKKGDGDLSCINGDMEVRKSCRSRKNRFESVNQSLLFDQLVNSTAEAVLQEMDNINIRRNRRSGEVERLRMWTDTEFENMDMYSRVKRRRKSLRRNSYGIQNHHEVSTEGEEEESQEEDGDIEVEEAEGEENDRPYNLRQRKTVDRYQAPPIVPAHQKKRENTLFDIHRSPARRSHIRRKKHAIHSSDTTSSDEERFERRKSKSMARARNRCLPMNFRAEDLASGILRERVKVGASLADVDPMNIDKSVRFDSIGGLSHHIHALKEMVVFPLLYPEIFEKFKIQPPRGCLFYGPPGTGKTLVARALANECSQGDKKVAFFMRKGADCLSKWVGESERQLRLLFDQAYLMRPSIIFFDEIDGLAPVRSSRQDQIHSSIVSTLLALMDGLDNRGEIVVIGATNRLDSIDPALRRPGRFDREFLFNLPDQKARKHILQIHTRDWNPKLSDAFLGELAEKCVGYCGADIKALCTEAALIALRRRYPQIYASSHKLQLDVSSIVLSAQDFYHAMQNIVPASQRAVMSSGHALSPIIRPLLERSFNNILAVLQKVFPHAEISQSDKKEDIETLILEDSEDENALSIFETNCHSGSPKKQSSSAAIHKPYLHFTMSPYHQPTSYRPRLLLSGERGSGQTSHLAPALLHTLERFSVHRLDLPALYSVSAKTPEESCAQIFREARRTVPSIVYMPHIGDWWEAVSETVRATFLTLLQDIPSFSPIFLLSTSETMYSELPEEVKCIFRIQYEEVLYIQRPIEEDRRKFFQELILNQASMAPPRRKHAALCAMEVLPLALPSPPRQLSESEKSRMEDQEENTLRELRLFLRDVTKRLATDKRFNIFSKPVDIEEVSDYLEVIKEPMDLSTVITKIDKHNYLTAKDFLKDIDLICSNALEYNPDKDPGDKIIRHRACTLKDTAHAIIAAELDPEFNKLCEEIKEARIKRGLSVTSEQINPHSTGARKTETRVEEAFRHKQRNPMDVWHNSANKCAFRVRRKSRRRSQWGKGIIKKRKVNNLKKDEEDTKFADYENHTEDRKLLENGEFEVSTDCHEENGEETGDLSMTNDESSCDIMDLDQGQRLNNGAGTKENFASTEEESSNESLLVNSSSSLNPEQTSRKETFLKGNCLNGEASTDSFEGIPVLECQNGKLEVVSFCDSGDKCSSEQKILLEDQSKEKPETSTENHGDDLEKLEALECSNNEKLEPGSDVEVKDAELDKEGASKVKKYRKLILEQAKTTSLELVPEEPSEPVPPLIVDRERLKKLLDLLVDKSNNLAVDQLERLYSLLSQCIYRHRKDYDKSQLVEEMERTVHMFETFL
The assay is described as follows: Binding affinity to N-terminal GST tagged human ATAD2B (953-1085 residues) expressed in Escherichia coli by ITC analysis. The procedure, abridged: (§1)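 GST tag removed by PreScission cleavage after glutathione-resin capture. Protein and peptides were dialyzed into 20 mM NaH2PO4 pH 7.0, 150 mM NaCl. Peptide dilution heats were subtracted. KD is the mean ± SD of triplicates; non-binders were run in duplicate.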
Background: Isothermal titration calorimetry measures the heat released or taken up as one component is titrated into another.

Assay [2] deals with T1, ATPase family AAA domain-containing protein 2B. Kind of assay: Binding affinity to N-terminal GST tagged human ATAD2B short form expressed in Escherichia coli by ITC analysis. The procedure, abridged: as §1
Assay [3] deals with T2, ATPase family AAA domain-containing protein 2 (Homo sapiens, UniProt Q6PL18).
T2 sequence (Q6PL18 whole entry): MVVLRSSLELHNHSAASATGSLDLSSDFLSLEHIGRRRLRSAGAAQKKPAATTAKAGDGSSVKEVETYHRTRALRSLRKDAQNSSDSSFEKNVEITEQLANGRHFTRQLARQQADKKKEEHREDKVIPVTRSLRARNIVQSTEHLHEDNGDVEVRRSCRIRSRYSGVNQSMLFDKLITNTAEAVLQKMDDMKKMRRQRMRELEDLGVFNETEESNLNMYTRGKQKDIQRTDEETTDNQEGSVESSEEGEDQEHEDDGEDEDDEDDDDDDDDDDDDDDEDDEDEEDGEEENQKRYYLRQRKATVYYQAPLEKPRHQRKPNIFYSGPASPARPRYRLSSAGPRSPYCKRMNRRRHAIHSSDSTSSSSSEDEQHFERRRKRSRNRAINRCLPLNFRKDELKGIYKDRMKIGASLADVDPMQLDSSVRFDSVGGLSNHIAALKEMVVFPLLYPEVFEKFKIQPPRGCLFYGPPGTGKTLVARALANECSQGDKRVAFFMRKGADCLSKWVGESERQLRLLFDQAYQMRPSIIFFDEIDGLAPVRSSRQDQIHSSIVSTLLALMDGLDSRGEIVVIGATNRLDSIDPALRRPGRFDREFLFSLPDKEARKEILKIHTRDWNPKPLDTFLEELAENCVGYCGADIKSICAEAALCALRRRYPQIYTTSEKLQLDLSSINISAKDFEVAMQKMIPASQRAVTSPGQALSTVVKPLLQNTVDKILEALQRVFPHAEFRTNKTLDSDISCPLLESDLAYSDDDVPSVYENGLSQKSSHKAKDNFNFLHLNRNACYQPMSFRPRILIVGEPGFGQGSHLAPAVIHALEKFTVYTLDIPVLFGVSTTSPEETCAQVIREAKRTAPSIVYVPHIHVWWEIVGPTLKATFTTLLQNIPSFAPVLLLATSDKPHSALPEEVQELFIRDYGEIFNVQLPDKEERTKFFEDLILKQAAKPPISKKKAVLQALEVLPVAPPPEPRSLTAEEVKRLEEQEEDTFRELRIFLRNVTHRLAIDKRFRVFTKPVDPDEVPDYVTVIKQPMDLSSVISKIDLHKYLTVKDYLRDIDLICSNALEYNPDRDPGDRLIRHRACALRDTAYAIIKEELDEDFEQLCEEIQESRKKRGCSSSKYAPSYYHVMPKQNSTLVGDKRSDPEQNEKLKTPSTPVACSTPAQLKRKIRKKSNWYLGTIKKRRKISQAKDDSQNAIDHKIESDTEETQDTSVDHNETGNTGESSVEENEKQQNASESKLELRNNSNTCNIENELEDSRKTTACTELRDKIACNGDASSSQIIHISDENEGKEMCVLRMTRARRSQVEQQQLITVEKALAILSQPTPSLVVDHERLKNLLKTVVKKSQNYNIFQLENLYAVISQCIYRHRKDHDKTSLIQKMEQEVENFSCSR
The assay is described as follows: Binding affinity to N-terminal GST tagged human ATAD2 (1-25 residues) expressed in Escherichia coli by ITC analysis.

A short description of assay [4]: Binding affinity to N-terminal GST tagged human ATAD2B Y1037A mutant expressed in Escherichia coli by ITC analysis. The procedure, abridged: as §1
Assay [5] in a line: Binding affinity to N-terminal GST tagged human ATAD2B Y995A mutant expressed in Escherichia coli by ITC analysis. The method in brief:
as §1

A short description of assay [6]: Binding affinity to N-terminal GST tagged human ATAD2B N1038A mutant expressed in Escherichia coli by ITC analysis. The procedure, abridged: as §1
Assay [7] has as its target T2, ATPase family AAA domain-containing protein 2. The assay is described as follows: Binding affinity to N-terminal GST tagged human ATAD2 (1-20 residues) expressed in Escherichia coli by ITC analysis.

Usually Kd stands for the concentration at which binding is half-saturated.

In the case of `Cc1cncc(-c2ccc(N[C@@H]3CCNC[C@H]3OCC3CCS(=O)(=O)CC3)c3[nH]c(=O)c(C)cc23)c1`, the Kd was 0.167 µM in assay [1] (read-out: Kd) and “Not Active” in assay [2].

Consider `CC(=O)NCCCC[C@H](NC(=O)CNC(=O)CN)C(=O)NCC(=O)N[C@@H](CC(C)C)C(=O)NCC(=O)N[C@@H](CCCCNC(C)=O)C(=O)NCC(=O)NCC(=O)N[C@@H](C)C(=O)O`, for which the Kd entry in assay [1] is reported as “Not Active”.

Regarding `C[C@H](N)C(=O)N[C@@H](CCCNC(=N)N)C(=O)N[C@H](C(=O)N[C@@H](CCCCN)C(=O)N[C@@H](CCC(N)=O)C(=O)N[C@H](C(=O)N[C@@H](C)C(=O)N[C@@H](CCCNC(=N)N)C(=O)N[C@@H](CCCCN)C(=O)N[C@@H](CO)C(=O)N[C@H](C(=O)NCC(=O)O)[C@@H](C)O)[C@@H](C)O)[C@@H](C)O`, in assay [1], the dissociation constant (Kd) entry is “Not Active”.

`CC(=O)NCCCC[C@H](NC(=O)CNC(=O)[C@H](CC(C)C)NC(=O)CNC(=O)[C@H](CCCCN)NC(=O)CNC(=O)CNC(=O)[C@H](CCCCN)NC(=O)CN)C(=O)NCC(=O)NCC(=O)N[C@@H](C)C(=O)N[C@@H](CCCCN)C(=O)N[C@@H](CCCNC(=N)N)C(=O)O`: the Kd in assay [3] was 2.5 µM; in assay [1] (read-out: Kd) it was 50.5 µM; in assay [4] it was “Not Active”; in assay [5] it was “Not Active”; in assay [2], “Not Active”.

Regarding `CC(=O)NCCCC[C@H](NC(=O)CN)C(=O)NCC(=O)NCC(=O)N[C@@H](CCCCN)C(=O)NCC(=O)N[C@@H](CC(C)C)C(=O)NCC(=O)N[C@@H](CCCCN)C(=O)NCC(=O)NCC(=O)N[C@@H](C)C(=O)N[C@@H](CCCCN)C(=O)N[C@@H](CCCNC(=N)N)C(=O)O`, the Kd result in assay [1] and in assay [6] was “Not Active” in each case.

Consider `C[C@H](NC(=O)[C@H](CCCCN)NC(=O)CNC(=O)CNC(=O)[C@@H](NC(=O)[C@H](CO)NC(=O)[C@H](CCCCN)NC(=O)[C@@H](N)CCCNC(=N)N)[C@@H](C)O)C(=O)N1CCC[C@H]1C(=O)N[C@@H](CCCNC(=N)N)C(=O)N[C@@H](CCCCN)C(=O)N[C@@H](CCC(N)=O)C(=O)O`, for which, in assay [1], the dissociation constant (Kd) result was “Not Active”.

As for `CC(=O)NCCCC[C@H](NC(=O)CNC(=O)CNC(=O)[C@H](CCCCN)NC(=O)CN)C(=O)NCC(=O)N[C@@H](CC(C)C)C(=O)NCC(=O)N[C@@H](CCCCN)C(=O)NCC(=O)NCC(=O)N[C@@H](C)C(=O)N[C@@H](CCCCN)C(=O)N[C@@H](CCCNC(=N)N)C(=O)O`, the Kd result in assay [1] is listed as “Not Active”.

As for H-LGK(Ac)GGAK(Ac)RHRK-OH, in assay [1] (read-out: Kd), the Kd was determined as 214 µM.

Turning to H-LGKGGAK(Ac)RHRK-OH, the Kd entry in assay [1] is “Not Active”.

Take H-SGRGK(Ac)GGK(Ac)GL-OH: the Kd in assay [1] (read-out: Kd) was 28.1 µM; in assay [4] it was “Not Active”; in assay [6] (read-out: Kd) it was 623 µM; in assay [5], “Not Active”; in assay [2] it was “Not Active”.

H-SGRGK(Ac)GGKGL-OH: the equilibrium dissociation constant (Kd) in assay [1] (read-out: Kd) was 48 µM; in assay [4], “Not Active”; in assay [7] it was 22 µM; in assay [5], “Not Active”; in assay [2] it was “Not Active”.

For the compound H-SGRGK(Ac)QGGKARA-OH, the Kd in assay [1] (read-out: Kd) was 42.5 µM; in assay [4], “Not Active”; in assay [5], “Not Active”; in assay [2], “Not Active”.

For the compound H-SGRGKGGK(Ac)GL-OH, in assay [1] (read-out: Kd), the Kd was found to be 1160 µM.
